# Source: PubChem BioAssay AID1748 (Sanford-Burnham Center for Chemical Genomics, 2009)
# Activity calls are given as the source filed them.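 The calls were made as follows: active = Cell killing by compound with TRAIL above both separate effects added together, at all three tested doses; inactive = the rest.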
# Tested on: MCF7 TRAIL potentiation, ATPlite luminescence, 24 h
# Assay: sensitizers of TRAIL-resistant MCF7 to apoptosis – cell-based, ATPlite luminescence, 24 h, confirmation (AID 1748)
# Settings: stronger effect = higher value
# Outline: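 Assay system: TRAIL-resistant MCF7 cells; Probe or stimulus: TRAIL, added after compound pretreatment; Dosing: compound at 1.25 to 5 µM final concentration; Schedule: 24 h settling, 4 h compound, 24 h TRAIL, 37 °C; Technique: ATPlite luminescence.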
# [1] = compound alone 1.25 uM, at 1.25 µM
# [2] = compound alone 2.5 uM, at 2.5 µM
# [3] = compound alone, no TRAIL, at 5 µM
# [4] = compound plus TRAIL 1.25 uM, at 1.25 µM
# [5] = compound plus TRAIL 2.5 uM, at 2.5 µM
SMILES,cytotoxicity with TRAIL (at 5 µM),cytotoxicity [1],cytotoxicity [2],cytotoxicity [3],cytotoxicity with TRAIL [4],cytotoxicity with TRAIL [5]
CSc1nc(-c2ccc(C)cc2)nc(C(Cl)Cl)n1,57% (inactive),0%,8%,26%,37%,48%
CCSc1nc(-c2ccccc2)nc(C(Cl)Cl)n1,72%,0%,0%,28%,44%,52%
CSc1nc(-c2ccccc2)nc(C(Cl)Cl)n1,82% (inactive),0%,36%,55%,55%,74%
